According to ChEMBL document CHEMBL2202986, “Guaianolide sesquiterpene lactones, a source to discover agents that selectively inhibit acute myelogenous leukemia stem and progenitor cells” (J Med Chem, 2012):

Assays:
[1] = Cytotoxicity against human HL60/A cells after 18 hrs by annexin-V labeling-based flow cytometry; assay type: functional, cell-based
HL-60 = experiment: Cytotoxicity against human HL60 cells after 18 hrs by annexin-V labeling-based flow cytometry; assay type: functional, cell-based; settings: HL-60, 18 h
[2] = Drug degradation at pH 7.4 assessed as release of PTL after 3 hrs; assay type: physicochemical; settings: buffer, pH 7.4, 3 h
[3] = Cytotoxicity against human leukemia stem/progenitor cells assessed as viable CD34+ cells at 10 uM after 18 hrs by annexin-V labeling-based flow cytometry; assay type: functional, CD34+ cell
[4] = Cytotoxicity against human leukemia stem/progenitor cells assessed as viable CD34+ cells at 5 uM after 18 hrs by annexin-V labeling-based flow cytometry; assay type: functional, CD34+ cell
Procedure, shortened: (§1)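 Primary leukemia cells from AML patient blood were treated for 18 h in serum-free IMDM, then stained with CD34-APC and CD38-PECy7 for 30 min. After washing in cold PBS, cells were labelled with Annexin-V–FITC/PI for 15 min at room temperature and read by flow cytometry. Viability of total and CD34⁺ cells was normalized to untreated controls (mean, SD).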

[5] = Cytotoxicity against human leukemia stem/progenitor cells assessed as cell viability at 5 uM after 18 hrs by annexin-V labeling-based flow cytometry; assay type: functional; settings: in the assay text read “leukemia cells” for “leukemia stem/progenitor cells”, read-out: Activity; procedure, shortened: as §1
[6] = Cytotoxicity against human leukemia cells assessed as cell viability at 10 uM after 18 hrs by annexin-V labeling-based flow cytometry

**Q.** Which IC50 [1] does the source give for `C=C1CC(=O)OC1=O` [ITACONIC ANHYDRIDE] here?
**A.** > 50 µM

**Q.** What about the IC50 (HL-60) of the same compound?
**A.** > 50 µM

**Q.** Which results are given for `C/C1=C\CC[C@@]2(C)O[C@@H]2[C@H]2OC(=O)[C@@H](Cn3cc(CO)nn3)[C@@H]2CC1`?
**A.** Drug degradation [2]: Not Active; IC50 [1]: > 100 µM; IC50 (HL-60): > 50 µM

**Q.** For `C=C1CC[C@@H]2[C@](C)(CO)[C@H](O)CC[C@@]2(C)[C@@H]1C/C=C1/C(=O)OC[C@H]1O` [ANDROGRAPHOLIDE], which IC50 [1] is on record?
**A.** 23.3 µM

**Q.** And the IC50 (HL-60)?
**A.** 27 µM

**Q.** With `C=C1CC[C@H]2C(=C)C(=O)O[C@@H]2[C@]2(O)[C@@H]1CC[C@@H]2C` as the compound, how does the Activity [3] read?
**A.** 44.5%

**Q.** And the Activity [4]?
**A.** 67.9%

**Q.** And the viability at 5 µM [5]?
**A.** 70.7%

**Q.** And the IC50 [1]?
**A.** 6.4 µM

**Q.** What about the IC50 (HL-60) of the same compound?
**A.** 4.5 µM

**Q.** And the viability at 10 µM [6]?
**A.** 49.7%

**Q.** With `CCCCC/C=C/C=C/C(=O)N1CCCC1` [SARMENTINE] as the compound, how does the IC50 [1] read?
**A.** > 50 µM

**Q.** And the IC50 (HL-60)?
**A.** > 50 µM

**Q.** Which Activity [3] does the source give for `C=C1C(=O)O[C@@H]2[C@@H]3[C@@H](CC[C@@]3(C)O)C(=C)CC[C@@H]12` here?
**A.** 22.6%

**Q.** What about the Activity [4] of the same compound?
**A.** 53.7%

**Q.** What about the viability at 5 µM [5] of the same compound?
**A.** 61.6%

**Q.** What about the IC50 [1] of the same compound?
**A.** 9.9 µM

**Q.** And the IC50 (HL-60)?
**A.** 9.4 µM

**Q.** And the viability at 10 µM [6]?
**A.** 30.6%

**Q.** For `CC1=C2CC[C@@](C)(O)[C@@H]2[C@H]2OC(=O)[C@@H](CN=[N+]=[N-])[C@@H]2CC1`, which Activity [3] is on record?
**A.** 11.2%

**Q.** And the Activity [4]?
**A.** 26.3%

**Q.** And the viability at 5 µM [5]?
**A.** 64.3%

**Q.** And the IC50 [1]?
**A.** 6.7 µM

**Q.** What about the IC50 (HL-60) of the same compound?
**A.** 6.2 µM

**Q.** What about the viability at 10 µM [6] of the same compound?
**A.** 53.1%

**Q.** What does the source list for `C=C1C(=O)O[C@@H]2[C@@H]3[C@@H](CC[C@@]3(C)O)[C@](C)(O)CC[C@@H]12`?
**A.** Activity [3]: 84.8%; Activity [4]: 84.9%; viability at 5 µM [5]: 88.5%; IC50 [1]: 17.9 µM; IC50 (HL-60): 21.9 µM; viability at 10 µM [6]: 89.9%

**Q.** What does the source list for `C=C1CCOC1=O` [TULIPALINE A]?
**A.** IC50 [1]: 28.8 µM; IC50 (HL-60): 35 µM

**Q.** With `C=C1C(=O)O[C@@H]2C=C(CCC(C)=O)[C@@H](C)CC[C@@H]12` as the compound, how does the Activity [3] read?
**A.** 70.9%

**Q.** And the Activity [4]?
**A.** 81.5%

**Q.** What about the viability at 5 µM [5] of the same compound?
**A.** 83.2%

**Q.** What about the IC50 [1] of the same compound?
**A.** > 50 µM

**Q.** What about the IC50 (HL-60) of the same compound?
**A.** > 50 µM

**Q.** What about the viability at 10 µM [6] of the same compound?
**A.** 72%

**Q.** Which Drug degradation [2] does the source give for `C/C1=C\CC[C@@]2(C)O[C@@H]2[C@H]2OC(=O)[C@@H](Cn3cc(CCCCO)nn3)[C@@H]2CC1` here?
**A.** Not Active

**Q.** What about the IC50 [1] of the same compound?
**A.** > 100 µM

**Q.** What about the IC50 (HL-60) of the same compound?
**A.** > 50 µM

**Q.** Which Drug degradation [2] does the source give for `C/C1=C\CC[C@@]2(C)O[C@@H]2[C@H]2OC(=O)[C@@H](Cn3cc(-c4cccc(N)c4)nn3)[C@@H]2CC1` here?
**A.** Not Active

**Q.** And the IC50 [1]?
**A.** > 100 µM

**Q.** And the IC50 (HL-60)?
**A.** > 50 µM

**Q.** With `C=C1C(=O)O[C@H]2[C@H]1CCC(C)=C1CC[C@@](C)(OC)[C@@H]12` as the compound, how does the Activity [3] read?
**A.** 2.1%

**Q.** And the Activity [4]?
**A.** 25.5%

**Q.** What about the viability at 5 µM [5] of the same compound?
**A.** 34.1%

**Q.** And the IC50 [1]?
**A.** 10.2 µM

**Q.** What about the IC50 (HL-60) of the same compound?
**A.** 9.9 µM

**Q.** What about the viability at 10 µM [6] of the same compound?
**A.** 10.8%

**Q.** Which Activity [3] does the source give for `C=C1C(=O)O[C@@H]2[C@@H]3[C@@H](CC[C@@]3(C)O)[C@](C)(OC)CC[C@@H]12` here?
**A.** 76.3%

**Q.** And the Activity [4]?
**A.** 95.8%

**Q.** What about the viability at 5 µM [5] of the same compound?
**A.** 96.5%

**Q.** What about the IC50 [1] of the same compound?
**A.** 11.2 µM

**Q.** And the IC50 (HL-60)?
**A.** 9.4 µM

**Q.** What about the viability at 10 µM [6] of the same compound?
**A.** 75.2%

**Q.** For `C=C1C(=O)O[C@@H]2/C=C(\C)CC/C=C(\C)CC[C@@H]12` [COSTUNOLIDE], which Activity [3] is on record?
**A.** 7.5%

**Q.** And the Activity [4]?
**A.** 18.8%

**Q.** What about the viability at 5 µM [5] of the same compound?
**A.** 25.8%

**Q.** What about the IC50 [1] of the same compound?
**A.** 5.8 µM

**Q.** And the IC50 (HL-60)?
**A.** 7.7 µM

**Q.** What about the viability at 10 µM [6] of the same compound?
**A.** 13.4%

**Q.** What does the source list for `CC1=C2CC[C@@](C)(O)[C@@H]2[C@H]2OC(=O)[C@@H](C)[C@@H]2CC1`?
**A.** Activity [3]: 74.4%; Activity [4]: 83.1%; viability at 5 µM [5]: 85%; IC50 [1]: > 50 µM; IC50 (HL-60): > 50 µM; viability at 10 µM [6]: 70.8%

**Q.** Which IC50 [1] does the source give for `C[C@@H]1CC[C@H]2[C@@H](C)C(=O)O[C@@H]3O[C@@]4(C)CC[C@@H]1[C@]32OO4` [ARTEMISININ] here?
**A.** > 50 µM

**Q.** What about the IC50 (HL-60) of the same compound?
**A.** > 50 µM

**Q.** For `C=C1CC[C@H]2C(=C)CC[C@H]3C(=C)C(=O)O[C@@H]3[C@@H]12` [DEHYDROCOSTUSLACTONE], which Activity [3] is on record?
**A.** 3.8%

**Q.** What about the Activity [4] of the same compound?
**A.** 2.9%

**Q.** What about the viability at 5 µM [5] of the same compound?
**A.** 6.1%

**Q.** And the IC50 [1]?
**A.** 3.7 µM

**Q.** What about the IC50 (HL-60) of the same compound?
**A.** 5.3 µM

**Q.** What about the viability at 10 µM [6] of the same compound?
**A.** 6.4%
